Data from ChEMBL document CHEMBL1212742 (2010).
≈ marks a conversion by molar mass, not a printed value.

Key:
Assay type in all cases: functional
[1] = test system: Mycobacterium tuberculosis; experiment: Antimicrobial activity against wild type Mycobacterium tuberculosis 8C6 after 4 weeks by Bactec 460TB method; details: 8C6, 672 h
[2] = test system: Mycobacterium tuberculosis; experiment: Antimicrobial activity against wild type Mycobacterium tuberculosis 8C6 after 4 weeks by 7H agar proportion method
How it was run: (§1)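 EMB MIC by 7H10 agar proportion for clones selected from M. tuberculosis strain 210. About 10^9 cells from liquid culture (OD600 ~1.5, resuspended in 7H9) were plated on 7H10 with EMB at 8, 16 or 32 µg/ml final, incubated 37°C for 4 weeks. Colonies were subcultured in EMB-free 7H9 before testing, and embCAB was genotyped.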

[3] = test system: Mycobacterium tuberculosis; experiment: Antimicrobial activity against wild type Mycobacterium tuberculosis 8C3 after 4 weeks by Bactec 460TB method; details: 8C3, 672 h
[4] = test system: Mycobacterium tuberculosis; experiment: Antimicrobial activity against wild type Mycobacterium tuberculosis 8C2 after 4 weeks by Bactec 460TB method; details: 8C2, 672 h
How it was run: (§2)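 EMB MIC by radiometric Bactec 460TB liquid method for clones from strain 210. The clones were selected on 7H10 containing 8, 16 or 32 µg/ml EMB final (~10^9 cells plated, 37°C, 4 weeks), then subcultured in 7H9 without EMB before MIC testing. embCAB was genotyped.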

[5] = test system: Mycobacterium tuberculosis; experiment: Antimicrobial activity against wild type Mycobacterium tuberculosis 8C2 after 4 weeks by 7H agar proportion method; how it was run: as §1
[6] = test system: Mycobacterium tuberculosis; experiment: Antimicrobial activity against wild type Mycobacterium tuberculosis 8C1 after 4 weeks by Bactec 460TB method; details: 8C1, 672 h; how it was run: as §2
[7] = test system: Mycobacterium tuberculosis; experiment: Antimicrobial activity against wild type Mycobacterium tuberculosis 8C1 after 4 weeks by 7H agar proportion method; how it was run: as §1
[8] = test system: Mycobacterium tuberculosis; experiment: Antimicrobial activity against wild type Mycobacterium tuberculosis 210 after 4 weeks by Bactec 460TB method; details: Mycobacterium tuberculosis, 210, 672 h
How it was run: (§3)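 Parental M. tuberculosis strain 210 with no EMB exposure. EMB MIC determined in parallel by 7H10 agar proportion and radiometric Bactec 460TB.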

[9] = test system: Mycobacterium tuberculosis; experiment: Antimicrobial activity against wild type Mycobacterium tuberculosis 210 after 4 weeks by 7H agar proportion method; how it was run: as §3
[10] = test system: Mycobacterium tuberculosis; experiment: Antimicrobial activity against wild type Mycobacterium tuberculosis 16C10 after 4 weeks by 7H agar proportion method; how it was run: as §1
[11] = test system: Mycobacterium tuberculosis; experiment: Antimicrobial activity against wild type Mycobacterium tuberculosis 16C10 after 4 weeks by Bactec 460TB method; details: 16C10, 672 h; how it was run: as §2
[12] = test system: Mycobacterium tuberculosis; experiment: Antimicrobial activity against wild type Mycobacterium tuberculosis 16C12 after 4 weeks by 7H agar proportion method; how it was run: as §1
[13] = test system: Mycobacterium tuberculosis; experiment: Antimicrobial activity against wild type Mycobacterium tuberculosis 16C12 assessed as inhibition of growth after 4 weeks by Bactec 460TB method; details: 16C12, 672 h; how it was run: as §2
[14] = test system: Mycobacterium tuberculosis; experiment: Antimicrobial activity against wild type Mycobacterium tuberculosis 210 after 4 weeks; details: Mycobacterium tuberculosis, 210, 672 h
How it was run: (§4)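 Isogenic embB mutants made by allelic exchange in strain 210. PCR-built fragments carried the codon of interest; double-crossover colonies were screened by molecular beacon assay and confirmed by direct embB sequencing. MICs of EMB, INH and RIF were determined by radiometric Bactec 460TB and 7H10 agar proportion, alongside parent 210.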

[15] = test system: Mycobacterium tuberculosis; experiment: Antimicrobial activity against wild type Mycobacterium tuberculosis NJT210CGG-CAG after 4 weeks; details: 672 h; how it was run: as §4

`CC[C@@H](CO)NCCN[C@@H](CC)CO` [ETHAMBUTOL] gave an MIC [1] of 2 µg/mL (≈ 9.79 µM), an MIC [2] of 4 µg/mL (≈ 19.6 µM) and an MIC [3] of 4 µg/mL (≈ 19.6 µM). For the same compound, the MIC [4] was 4 µg/mL (≈ 19.6 µM), the MIC [5] was 8 µg/mL (≈ 39.2 µM) and the MIC [6] was 2 µg/mL (≈ 9.79 µM). For the same compound, the MIC [7] was 6 µg/mL (≈ 29.4 µM), the MIC [8] was 2 µg/mL (≈ 9.79 µM) and the MIC [9] was 2 µg/mL (≈ 9.79 µM). The MIC [10] was 6 µg/mL (≈ 29.4 µM), the MIC [11] was 2 µg/mL (≈ 9.79 µM) and the MIC [12] was 8 µg/mL (≈ 39.2 µM). For the same compound, the MIC [13] was 3 µg/mL (≈ 14.7 µM), the MIC [14] was 2 µg/mL (≈ 9.79 µM) and the MIC [15] was 2 µg/mL (≈ 9.79 µM).

`NNC(=O)c1ccncc1` [ISONIAZID] gave an MIC [14] of 0.05 µg/mL (≈ 0.365 µM) and an MIC [15] of 0.05 µg/mL (≈ 0.365 µM).

`CO[C@H]1/C=C/O[C@@]2(C)Oc3c(C)c(O)c4c(O)c(c(/C=N/N5CCN(C)CC5)c(O)c4c3C2=O)NC(=O)/C(C)=C\C=C\[C@H](C)[C@H](O)[C@@H](C)[C@@H](O)[C@@H](C)[C@H](OC(C)=O)[C@@H]1C` [RIFAMPIN] was tested, and the MIC [14] was 0.05 µg/mL (≈ 0.0608 µM) and the MIC [15] was 0.05 µg/mL (≈ 0.0608 µM).
